In ChEMBL document CHEMBL1129639, “Synthesis and cardiotonic activity of novel pyrimidine derivatives: crystallographic and quantum chemical studies” (J Med Chem, 1996):

Tests used:
Assay type in all cases: functional
[1] = species on record: Cavia porcellus; test: Effect on the contractile force of spontaneously beating atria from Reserpine-treated guinea pigs as percentage variation from the control at concentration of 10E-5 M
Procedure, shortened: (§1)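 Atria from reserpine-treated guinea pigs (reserpine 2 mg/kg ip, 48 and 24 h before death; only tyramine-unresponsive preparations used). Bath solution at 29 °C, gassed 95% O2/5% CO2, pH 7.5, resting tension […]. After 90 min equilibration, compound added cumulatively, 5 min per concentration. Isometric developed-tension amplitude or beating rate given as % variation from untreated control. Mean ± SEM, 6-10 assays.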

[2] = species on record: Cavia porcellus; test: Effect on the contractile force of spontaneously beating atria from Reserpine-treated guinea pigs as percentage variation from the control at concentration of 10E-6 M; procedure, shortened: as §1
[3] = species on record: Cavia porcellus; test: Effect on the contractile force of spontaneously beating atria from Reserpine-treated guinea pigs as percentage variation from the control at concentration of 3 x 10E-4 M; procedure, shortened: as §1
[4] = species on record: Cavia porcellus; test: Effect on the contractile force of spontaneously beating atria from Reserpine-treated guinea pigs as percentage variation from the control at concentration of 3 x 10E-5 M; procedure, shortened: as §1
[5] = species on record: Cavia porcellus; test: Effect on the contractile force of spontaneously beating atria from Reserpine-treated guinea pigs as percentage variation from the control at concentration of 3 x 10E-6 M; procedure, shortened: as §1
[6] = species on record: Cavia porcellus; test: Effect on the frequency rate of spontaneously beating atria from Reserpine-treated guinea pigs as percentage variation from the control at concentration of 10E-3 M; procedure, shortened: as §1
[7] = species on record: Cavia porcellus; test: Effect on the frequency rate of spontaneously beating atria from Reserpine-treated guinea pigs as percentage variation from the control at concentration of 10E-4 M; procedure, shortened: as §1
[8] = species on record: Cavia porcellus; test: Effect on the frequency rate of spontaneously beating atria from Reserpine-treated guinea pigs as percentage variation from the control at concentration of 10E-5 M; procedure, shortened: as §1
[9] = species on record: Cavia porcellus; test: Effect on the frequency rate of spontaneously beating atria from Reserpine-treated guinea pigs as percentage variation from the control at concentration of 10E-6 M; procedure, shortened: as §1
[10] = species on record: Cavia porcellus; test: Compound was evaluated for its effect on the frequency rate of spontaneously beating atria from Reserpine-treated guinea pigs as percentage variation from the control at concentration of 3 x 10E-4 M; procedure, shortened: as §1
[11] = species on record: Cavia porcellus; test: Compound was evaluated for its effect on the frequency rate of spontaneously beating atria from Reserpine-treated guinea pigs as percentage variation from the control at concentration of 3 x 10E-5 M; procedure, shortened: as §1
[12] = species on record: Cavia porcellus; test: Compound was evaluated for its effect on the frequency rate of spontaneously beating atria from Reserpine-treated guinea pigs as percentage variation from the control at concentration of 3 x 10E-6 M; procedure, shortened: as §1
[13] = species on record: Cavia porcellus; test: Effect on the contractile force of spontaneously beating atria from Reserpine-treated guinea pigs as percentage variation from the control at concentration of 10E-3 M; procedure, shortened: as §1
[14] = species on record: Cavia porcellus; test: Effect on the contractile force of spontaneously beating atria from Reserpine treated guinea pigs as percentage variation from the control at concentration of 10E-4 M; procedure, shortened: as §1

## CCc1nc(N(C)C)ncc1C(=O)O
[1]
  Variation: 4.47%
[2]
  Variation: 0%
[3]
  Variation: 14.69%
[4]
  Variation: 6.17%
[5]
  Variation: 2.44%
[6]
  Variation: -7.69%
[7]
  Variation: 1.11%
[8]
  Variation: 0%
[9]
  Variation: 0%
[10]
  Variation: -4.79%
[11]
  Variation: 0%
[12]
  Variation: 0%
[13]
  Variation: 22.03%
[14]
  Variation: 6.67%

## CCOC(=O)c1cnc(N(C)C)nc1CC
[1]
  Variation: -39.54%
[2]
  Variation: 0%
[4]
  Variation: -67.44%
[5]
  Variation: 0%
[7]
  Variation: -100%
[8]
  Variation: -9.37%
[11]
  Variation: -14.76%
[12]
  Variation: -6.25%
[14]
  Variation: -100%

## CCOC(=O)c1cnc(N(C)C)nc1C(F)(F)F
[1]
  Variation: 10.67%
[2]
  Variation: 7.15%
[3]
  Variation: -47.85%
[4]
  Variation: -3.61%
[5]
  Variation: 11.26%
[6]
  Variation: -19.35%
[7]
  Variation: -6.66%
[8]
  Variation: -3.23%
[9]
  Variation: 0%
[10]
  Variation: -6.66%
[11]
  Variation: -3.61%
[12]
  Variation: 0%
[13]
  Variation: -60.44%
[14]
  Variation: -30.35%

## CC(C)c1nc(N(C)C)ncc1C(=O)O
[1]
  Variation: 7.13%
[2]
  Variation: 1.79%
[3]
  Variation: 16.41%
[4]
  Variation: 7.79%
[5]
  Variation: 4.06%
[6]
  Variation: -28.57%
[7]
  Variation: -14.28%
[8]
  Variation: -3.13%
[9]
  Variation: 0%
[10]
  Variation: -17.58%
[11]
  Variation: -10.71%
[12]
  Variation: -3.13%
[13]
  Variation: 23.17%
[14]
  Variation: 11.77%

## COCc1nc(N(C)C)ncc1C(=O)O
[1]
  Variation: 9.99%
[2]
  Variation: 5.46%
[3]
  Variation: 8.19%
[4]
  Variation: 9.72%
[5]
  Variation: 9.16%
[6]
  Variation: -9.37%
[7]
  Variation: -6.25%
[8]
  Variation: 0%
[9]
  Variation: 0%
[10]
  Variation: -6.25%
[11]
  Variation: -3.12%
[12]
  Variation: 0%
[13]
  Variation: 5.92%
[14]
  Variation: 8.24%

## COCc1ccnc(N(C)C)n1
[1]
  Variation: 0%
[2]
  Variation: 0%
[3]
  Variation: -11.89%
[4]
  Variation: -8.02%
[5]
  Variation: 0%
[6]
  Variation: -9.33%
[7]
  Variation: -4%
[8]
  Variation: -1.33%
[9]
  Variation: 0%
[10]
  Variation: 4%
[11]
  Variation: -4%
[12]
  Variation: 0%
[13]
  Variation: -20.93%
[14]
  Variation: -9.03%

## CN(C)c1ncc(C(=O)O)c(-c2ccccc2)n1
[1]
  Variation: 11.47%
[2]
  Variation: 6.62%
[3]
  Variation: 14.22%
[4]
  Variation: 12.11%
[5]
  Variation: 10.63%
[6]
  Variation: -6.25%
[7]
  Variation: -3.12%
[8]
  Variation: 0%
[9]
  Variation: 0%
[10]
  Variation: -3.12%
[11]
  Variation: 0%
[12]
  Variation: 0%
[13]
  Variation: 18.2%
[14]
  Variation: 12.75%

## Cc1ccnc(N(C)C)n1
[1]
  Variation: 8.9%
[2]
  Variation: 0%
[3]
  Variation: 22.47%
[4]
  Variation: 16.76%
[5]
  Variation: 2.27%
[6]
  Variation: -17.34%
[7]
  Variation: 0%
[8]
  Variation: 0%
[9]
  Variation: 0%
[10]
  Variation: -6.25%
[11]
  Variation: 0%
[12]
  Variation: 0%
[13]
  Variation: -36.67%
[14]
  Variation: 19.04%

## CCOC(=O)c1cnc(N(C)C)nc1C(C)C
[1]
  Variation: 1.06%
[2]
  Variation: 0%
[3]
  Variation: -100%
[4]
  Variation: -34.22%
[5]
  Variation: 3.19%
[7]
  Variation: -2.94%
[8]
  Variation: -3.51%
[9]
  Variation: -3.85%
[10]
  Variation: -100%
[11]
  Variation: -0.91%
[12]
  Variation: -2.94%
[14]
  Variation: -57.53%

## CCCc1nc(N(C)C)ncc1C(=O)OCC
[1]
  Variation: -57.89%
[2]
  Variation: 0%
[4]
  Variation: -100%
[5]
  Variation: -5.29%
[9]
  Variation: 0%
[14]
  Variation: 0%

## CN(C)c1ncc(C(=O)O)c(C(F)(F)F)n1
[1]
  Variation: 9.45%
[2]
  Variation: 2.25%
[3]
  Variation: 14.96%
[4]
  Variation: 13.44%
[5]
  Variation: 6.15%
[6]
  Variation: -14.28%
[7]
  Variation: -3.03%
[8]
  Variation: -2.85%
[9]
  Variation: 0%
[10]
  Variation: -9.09%
[11]
  Variation: -3.03%
[12]
  Variation: 0%
[13]
  Variation: 9.52%
[14]
  Variation: 14.03%

## CCOC(=O)c1cnc(N(C)C)nc1C(C)(C)C
[1]
  Variation: -12.52%
[2]
  Variation: 0%
[4]
  Variation: -50.08%
[5]
  Variation: 2.08%
[7]
  Variation: -100%
[8]
  Variation: 4.76%
[9]
  Variation: 0%
[11]
  Variation: -7.64%
[12]
  Variation: 0%
[14]
  Variation: -100%

## CC(C)c1ccnc(N(C)C)n1
[1]
  Variation: -8.84%
[2]
  Variation: 0%
[3]
  Variation: -86.36%
[4]
  Variation: -28.95%
[5]
  Variation: 0%
[6]
  Variation: -100%
[7]
  Variation: -41.66%
[8]
  Variation: -5.15%
[9]
  Variation: 0%
[10]
  Variation: -41.66%
[11]
  Variation: -17.26%
[12]
  Variation: -5.15%
[13]
  Variation: -100%
[14]
  Variation: -68.77%

## CCOC(=O)c1cnc(N(C)C)nc1-c1ccccc1
[1]
  Variation: 12.05%
[2]
  Variation: 1.73%
[3]
  Variation: -70.37%
[4]
  Variation: 2.25%
[5]
  Variation: 10.24%
[6]
  Variation: -100%
[7]
  Variation: -3.7%
[8]
  Variation: 3.7%
[9]
  Variation: 0%
[10]
  Variation: -14.81%
[11]
  Variation: 7.4%
[12]
  Variation: 0%
[13]
  Variation: -100%
[14]
  Variation: -40.74%

## CN(C)c1nccc(C(F)(F)F)n1
[1]
  Variation: -12.62%
[2]
  Variation: 0%
[3]
  Variation: -83.03%
[4]
  Variation: -30.94%
[5]
  Variation: 2.47%
[6]
  Variation: -100%
[7]
  Variation: -22.58%
[8]
  Variation: -3.23%
[9]
  Variation: 0%
[10]
  Variation: -32.26%
[11]
  Variation: -3.68%
[12]
  Variation: 0%
[13]
  Variation: -100%
[14]
  Variation: -67.95%

## CN(C)c1nccc(-c2ccccc2)n1
[1]
  Variation: 7.52%
[2]
  Variation: 0%
[3]
  Variation: -23.76%
[4]
  Variation: 5.57%
[5]
  Variation: 4.67%
[6]
  Variation: -100%
[7]
  Variation: 0%
[8]
  Variation: 0%
[9]
  Variation: 0%
[10]
  Variation: -13.33%
[11]
  Variation: 0%
[12]
  Variation: 0%
[13]
  Variation: -100%
[14]
  Variation: -12.16%

## CN(C)c1nccc(C(C)(C)C)n1
[1]
  Variation: -5.56%
[2]
  Variation: 0%
[3]
  Variation: -34.94%
[4]
  Variation: -24.35%
[5]
  Variation: 1.13%
[6]
  Variation: -40%
[7]
  Variation: -16.66%
[8]
  Variation: -6.66%
[9]
  Variation: 0%
[10]
  Variation: -30.01%
[11]
  Variation: -13.33%
[12]
  Variation: 0%
[13]
  Variation: -35.14%
[14]
  Variation: -37.31%

## CCc1ccnc(N(C)C)n1
[1]
  Variation: 15.05%
[2]
  Variation: 5.39%
[3]
  Variation: -43.95%
[4]
  Variation: 9.21%
[5]
  Variation: 9.91%
[6]
  Variation: -42.41%
[7]
  Variation: -14.95%
[8]
  Variation: -3.03%
[9]
  Variation: 0%
[10]
  Variation: -28.91%
[11]
  Variation: -4.77%
[12]
  Variation: 0%
[13]
  Variation: -84.45%
[14]
  Variation: -10.54%

## CCCc1nc(N(C)C)ncc1C(=O)O
[1]
  Variation: 11.21%
[2]
  Variation: 5.38%
[3]
  Variation: 19.73%
[4]
  Variation: 15.72%
[5]
  Variation: 8.66%
[6]
  Variation: -4.28%
[7]
  Variation: -2.85%
[8]
  Variation: -2.85%
[9]
  Variation: 0%
[10]
  Variation: -5.71%
[11]
  Variation: -2.85%
[12]
  Variation: 0%
[13]
  Variation: 23.61%
[14]
  Variation: 18.35%

## CN(C)c1ncc(C(=O)O)cn1
[1]
  Variation: 7.54%
[2]
  Variation: 3.76%
[3]
  Variation: 8.34%
[4]
  Variation: 10.48%
[5]
  Variation: 6.36%
[6]
  Variation: 6.25%
[7]
  Variation: 3.44%
[8]
  Variation: 3.12%
[9]
  Variation: 0%
[10]
  Variation: 3.44%
[11]
  Variation: 3.44%
[12]
  Variation: 0%
[13]
  Variation: 9.64%
[14]
  Variation: 9.39%
